Activity calls are given as the source filed them. The rule behind the calls is not given here.
Assays:
4T1 [1] = test: Antitumor activity against mouse 4T1 cells implanted in BALB/c mouse assessed as decrease in serum IL-6 level at 5.7 mg/kg,iv administrated once per week for 4 weeks in presence of MDA-205 by ELISA; format: functional, organism-based
[2] = MRT in mouse plasma implanted with mouse 4T1 cells at 5.7 mg/kg,iv measured upto 72 hrs; format: ADME, organism-based
4T1 [3] = test: Antitumor activity against mouse 4T1 cells implanted in BALB/c mouse assessed as decrease in lung MMP2 expression level at 5.7 mg/kg,iv administrated once per week for 4 weeks in presence of MDA-205 by western blot assay; format: functional, organism-based
Procedure, shortened: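 4T1 cells injected into mammary fat pads of BALB/c mice. Saline vehicle or test article given iv once weekly for 4 weeks. Spleen, lung and tumor lysates immunoblotted for MMP2/MMP9 with β-actin as loading control. Bands averaged over five mice per group, representative of two independent experiments.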

[4] = Toxicity in BALB/c mouse injected with mouse 4T1 cells assessed as body weight loss at 5.7 mg/kg,iv administrated once per week for 4 weeks; format: organism-based; details: in vivo, 672 h
4T1 [5] = test: Antitumor activity against mouse 4T1 cells implanted in BALB/c mouse assessed as decrease in serum MMP9 level at 5.7 mg/kg,iv administrated once per week for 4 weeks by ELISA; format: functional, organism-based
[6] = Toxicity in BALB/c mouse xenografted with mouse 4T1 cells assessed as decrease in body weight at 5.7 mg/kg,iv administrated with doxorubicin combination once per week for 4 weeks; format: organism-based; details: in vivo, 672 h
Procedure, shortened: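 4T1 mammary fat-pad model in BALB/c mice. Doxorubicin (4 mg/kg) was given alone or co-administered with the conjugate or its parent taxane, with iv saline vehicle. Readouts were body weight, tumour volume, tumour weight, lung metastatic nodules and lung metastasis score. Mean ± SEM, n = 10; ANOVA and Student's t test.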

4T1 [7] = test: Antitumor activity against mouse 4T1 cells implanted in BALB/c mouse assessed as increase in tumor NOD1 expression level at 5.7 mg/kg,iv administrated once per week for 4 weeks in presence of MDA-205 by western blot assay; format: functional, organism-based
Procedure, shortened: (§1)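 Tumour-bearing BALB/c mice (4T1 cells into mammary fat pad) given iv saline vehicle or test agents once weekly for 4 weeks. Tumours excised and probed by western blot for MMP9, MMP2 and NOD1, β-actin as loading control. Bands averaged over five mice per group; representative of two independent experiments.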

4T1 [8] = test: Antitumor activity against mouse 4T1 cells implanted in BALB/c mouse assessed as increase in tumor NOD1 expression level at 5.7 mg/kg,iv administrated once per week for 4 weeks in presence of compound 5b by western blot assay; format: functional, organism-based; procedure, shortened: as §1
[9] = Cmax in Beagle dog at 2 mg/kg,iv measured upto 24 hrs; format: ADME, organism-based, Canis lupus familiaris; set-up: dose 2 mg/kg, time < 24 hrs, route iv; details: in vivo
Procedure, shortened: (§2)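 Beagle dogs were given a single iv infusion at 1, 2 or 4 mg/kg. Plasma parent drug and released docetaxel were followed over time. Cmax, Tmax, AUC, MRT, t1/2, CL and Vss were reported by sex and for all dogs combined.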

[10] = Stability in dog plasma assessed as compound remaining at 1 uM incubated for 6 hrs; format: ADME, cell-free, Canis lupus familiaris
[11] = Stability in rat plasma assessed as compound remaining at 40 uM incubated for 6 hrs; format: ADME, cell-free
[12] = Drug metabolism in rat bile assessed as metabolite MDA-205 formation at 4 mg/kg,iv measured after 24 hrs; format: ADME, organism-based; details: in vivo
[13] = Drug distribution in rat kidney at 4 mg/kg,iv measured by 0.25 hrs; format: ADME, organism-based; details: in vivo
Procedure, shortened: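 Rats received 4 mg/kg iv. Parent drug and released docetaxel were assayed in tissues and plasma from the first sampling at 0.25 h to 24 h. The lower limit of quantitation was 200 ng/g.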

[14] = MRT (0 to infinity) in Beagle dog at 4 mg/kg,iv measured upto 24 hrs; format: ADME, organism-based, Canis lupus familiaris; details: in vivo
[15] = Cmax in male Beagle dog at 1 mg/kg,iv measured upto 24 hrs; format: ADME, organism-based, Canis lupus familiaris; set-up: dose 1 mg/kg, time < 24 hrs, route iv; details: in vivo; procedure, shortened: as §2
[16] = Drug metabolism in rat urine assessed as metabolite docetaxel formation at 4 mg/kg,iv measured after 24 hrs; format: ADME, organism-based; details: in vivo
[17] = Tmax in mouse plasma implanted with mouse 4T1 cells at 10 mg/kg,iv measured upto 72 hrs; format: ADME, organism-based
[18] = AUC (0-infinity) in female rat at 4 mg/kg,iv measured upto 24 hrs; format: ADME, organism-based; set-up: time < 24 hrs, dose 4 mg/kg, route iv; details: in vivo
Procedure, shortened: (§3)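 Single iv dose: rats 2, 4 or 8 mg/kg by intravenous injection; Beagle dogs 1, 2 or 4 mg/kg by intravenous infusion. Plasma concentration–time data were analysed by sex and pooled. Reported parameters: Cmax, Tmax, AUC0−t, AUC0−∞, MRT0−∞, t1/2, CL, Vss, given as mean ± SD.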

[19] = Prodrug conversion in mouse plasma implanted with mouse 4T1 cells assessed as half life of docetaxel at 4 mg/kg,iv measured upto 72 hrs; format: ADME, organism-based; details: in vivo
[20] = AUC (0-t) in female rat at 8 mg/kg,iv measured upto 24 hrs; format: ADME, organism-based; set-up: dose 8 mg/kg, time < 24 hrs, route iv; details: in vivo; procedure, shortened: as §3
[21] = Tmax in male rat at 8 mg/kg,iv measured upto 24 hrs; format: ADME, organism-based; details: in vivo
MDA-MB-231 = test: Antiproliferative activity against human MDA-MB-231 cells assessed inhibition of cell growth incubated for 72 hrs by SRB assay; format: functional, cell-based; details: MDA-MB-231, 72 h
4T1 [22] = test: Antitumor activity against mouse 4T1 cells implanted in BALB/c mouse assessed as decrease in PROK2 mRNA expression in lung at 20 mg/kg,iv administrated qd for 2 days by qRT-PCR analysis; format: functional, organism-based; details: time 2.0 day
Procedure, shortened: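 Day 19 after 4T1 implantation, mice randomised into five groups; iv vehicle or 20 mg/kg plus ip C12-iE-DAP (50 μg/mouse) and MDP (100 μg/mouse) once daily for 2 days; killed after 48 h; lung mRNA for MMP8, MMP9, PROK2, S100A8, S100A9 and IL-1β by qPCR; mean ± SEM.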

[23] = Tmax in rat at 4 mg/kg,iv measured upto 24 hrs; format: ADME, organism-based; details: in vivo
[24] = Half life in male Beagle dog at 4 mg/kg,iv measured upto 24 hrs; format: ADME, organism-based, Canis lupus familiaris; details: in vivo
KM12 = test: Antiproliferative activity against human KM12 cells assessed inhibition of cell growth incubated for 72 hrs by SRB assay; format: functional, cell-based; details: KM12, 72 h
MDA-MB-435 = test: Antiproliferative activity against human MDA-MB-435 cells assessed inhibition of cell growth incubated for 72 hrs by SRB assay; format: functional, cell-based; details: MDA-MB-435, 72 h
MCF7 = test: Antiproliferative activity against human MCF7 cells assessed inhibition of cell growth incubated for 72 hrs by SRB assay; format: functional, cell-based; details: MCF7, 72 h
[25] = Toxicity in BALB/c mouse xenografted with human NCI-H1975 cells assessed as side effects at 10 mg/kg,iv administrated once per week for 3 weeks; format: organism-based; details: in vivo, 504 h
SF-295 = test: Antiproliferative activity against human SF-295 cells assessed inhibition of cell growth incubated for 72 hrs by SRB assay; format: functional, cell-based; details: SF-295, 72 h
[26] = AUC (0-infinity) in Beagle dog at 4 mg/kg,iv measured upto 24 hrs; format: ADME, organism-based, Canis lupus familiaris; set-up: time < 24 hrs, dose 4 mg/kg, route iv; details: in vivo; procedure, shortened: as §3
[27] = Toxicity in Beagle dog assessed as decrease in blood pressure at 1 to 4 mg/kg,iv; format: organism-based, Canis lupus familiaris; details: in vivo, dose 1-4 mg/kg
[28] = Tmax in male rat at 4 mg/kg,iv measured upto 24 hrs; format: ADME, organism-based; details: in vivo
[29] = Cmax in male Beagle dog at 2 mg/kg,iv measured upto 24 hrs; format: ADME, organism-based, Canis lupus familiaris; set-up: dose 2 mg/kg, time < 24 hrs, route iv; details: in vivo; procedure, shortened: as §2

CC(=O)O[C@@]12CO[C@@H]1C[C@H](O)[C@@]1(C)C(=O)[C@H](O)C3=C(C)[C@@H](OC(=O)[C@H](O)[C@@H](NC(=O)OC(C)(C)C)c4ccccc4)C[C@@](O)([C@@H](OC(=O)c4ccccc4)[C@H]21)C3(C)C [DOCETAXEL ANHYDROUS]
Activity (4T1 [1]): Active
MRT [2]: 137 min
Activity (4T1 [3]): inactive
Activity [4]: Non-Toxic
Activity (4T1 [5]): Active
Activity [6]: Toxic
Activity (4T1 [7]): inactive
Activity (4T1 [8]): inactive

CC(=O)O[C@@]12CO[C@@H]1C[C@H](O)[C@@]1(C)C(=O)[C@H](O)C3=C(C)[C@@H](OC(=O)[C@H](OC(=O)CCC(=O)NCCCC[C@H](NC(=O)CC[C@@H](NC(=O)[C@H](C)NC(=O)/C=C/c4ccc(F)cc4Cl)C(N)=O)C(=O)O)[C@@H](NC(=O)OC(C)(C)C)c4ccccc4)C[C@@](O)([C@@H](OC(=O)c4ccccc4)[C@H]21)C3(C)C
Cmax [9]: 12700 ng/mL
Stability [10]: Stable
Stability [11]: Stable
Drug metabolism [12]: Metabolite_Detected
Drug uptake [13]: Active
MRT inf [14]: 20.3 min
Cmax [15]: 3740 ng/mL
Drug metabolism [16]: Metabolite_Detected
Tmax [17]: 1.8 min
AUC(0-inf) [18]: 13000 ng·h/mL
t1/2 [19]: 178 min
AUC(0-t) at 24 h [20]: 39300 ng·h/mL
Tmax [21]: 4.98 min
IC50 (MDA-MB-231): 16.3 nM
Activity (4T1 [22]): Active
Tmax [23]: 4.98 min
half-life [24]: 36.6 min
IC50 (KM12): 16.3 nM
IC50 (MDA-MB-435): 16.3 nM
IC50 (MCF7): 16.3 nM
Activity [25]: Non-Toxic
IC50 (SF-295): 16.3 nM
AUC(0-inf) [26]: 17300 ng·h/mL
Activity [27]: Toxic
Tmax [28]: 4.98 min
Cmax [29]: 10800 ng/mL
